Laboratory results taken from ChEMBL document CHEMBL1154539, “Identification of small molecules that inhibit GSK-3beta through virtual screening” (Bioorg Med Chem Lett, 2009).
Calls of active or inactive are those of the source. No cut-off for these calls is given here.

What was measured:
[1] = target: T1, Glycogen synthase kinase-3 beta (Homo sapiens, UniProt P49841); assay: Inhibition of GSK3-beta by Z'-LYTE kinase assay
How it was run: (§1)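 Z'-LYTE fluorescence-ratio (FRET) kinase assay with GSK-3β and its peptide substrate. Relative inhibition was plotted against increasing compound concentrations and IC50 taken from the inhibition curves. […] is percent inhibition at a single 10 µM compound concentration.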
Target sequence in this assay (P49841 whole entry): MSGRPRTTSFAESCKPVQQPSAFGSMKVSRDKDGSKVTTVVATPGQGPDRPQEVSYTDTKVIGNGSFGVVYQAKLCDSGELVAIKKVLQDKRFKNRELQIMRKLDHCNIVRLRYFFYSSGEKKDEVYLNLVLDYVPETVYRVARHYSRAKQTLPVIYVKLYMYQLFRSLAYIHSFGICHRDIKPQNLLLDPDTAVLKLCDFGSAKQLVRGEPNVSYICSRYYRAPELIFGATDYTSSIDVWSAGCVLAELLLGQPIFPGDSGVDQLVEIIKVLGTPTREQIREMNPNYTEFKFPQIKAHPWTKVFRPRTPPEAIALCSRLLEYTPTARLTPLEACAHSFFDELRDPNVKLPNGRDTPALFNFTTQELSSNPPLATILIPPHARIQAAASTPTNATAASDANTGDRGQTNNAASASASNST

[2] = target: T2, Protein kinase C alpha type (Homo sapiens, UniProt P17252); assay: Inhibition of PKCalpha
How it was run: (§2)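 Counter-screen kinases (PKA, CSNK2, PKC, CDK1) were run under near-identical reaction conditions per the manufacturer's instructions, each with its own suitable substrate. Values are percent inhibition at a single 100 µM compound concentration, or IC50 in µM.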

[3] = target: T2, Protein kinase C alpha type; assay: Inhibition of PKCalpha at 100 uM
[4] = Inhibition of CSNK2 at 100 uM
[5] = target: Cyclin-dependent kinase 1 (Homo sapiens) (UniProt P06493); assay: Inhibition of CDK1 at 100 uM
[6] = Inhibition of PKA at 100 uM
[7] = target: T1, Glycogen synthase kinase-3 beta; assay: Inhibition of GSK3-beta at 10 uM by Z'-LYTE kinase assay; how it was run: as §1
Target sequence in this assay (P49841 whole entry, looked up): as the sequence (P49841 whole entry) above

[8] = target: T1, Glycogen synthase kinase-3 beta; assay: Inhibition of GSK3-beta by ATP competitive inhibition based assay
How it was run: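 GSK-3β enzyme velocity was measured with substrate across various ATP levels at increasing inhibitor concentrations. Mode of inhibition was read from Lineweaver–Burk double-reciprocal plots.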
Target sequence in this assay (P49841 whole entry, looked up): as the sequence (P49841 whole entry) above

[9] = Inhibition of PKA; how it was run: as §2
[10] = target: T1, Glycogen synthase kinase-3 beta; assay: Inhibition of GSK3-beta in myoblasts assessed as beta-casein accumulation at 2 uM after 3 hrs by immunoblot; conditions: in the assay text read “beta-catenin” for “beta-casein”
How it was run: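 C2C12 myoblasts plated at 5 × 10⁵ were exposed to compound at 2 µM for 3 h. Cells were lysed for total protein, run on SDS–PAGE and immunoblotted with anti-β-catenin antibody.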
Target sequence in this assay (P49841 whole entry, looked up): as the sequence (P49841 whole entry) above

Sequence of Cyclin-dependent kinase 1 (Homo sapiens) (P06493 whole entry, looked up): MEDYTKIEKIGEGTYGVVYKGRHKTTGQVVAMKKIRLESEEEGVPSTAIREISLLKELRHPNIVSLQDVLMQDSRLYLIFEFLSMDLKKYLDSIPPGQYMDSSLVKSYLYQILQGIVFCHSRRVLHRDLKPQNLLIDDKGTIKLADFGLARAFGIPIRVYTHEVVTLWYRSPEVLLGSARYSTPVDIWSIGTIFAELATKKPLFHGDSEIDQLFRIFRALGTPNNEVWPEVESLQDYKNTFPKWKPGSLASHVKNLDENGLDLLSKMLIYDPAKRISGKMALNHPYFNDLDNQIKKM

| SMILES | IC50 [1] [µM] | IC50 [2] [µM] | inhibition [3] [%] | inhibition [4] [%] | inhibition [5] [%] | inhibition [6] [%] | inhibition [7] [%] | Activity [8] | IC50 [9] [µM] | Activity [10] |
| --- | --- | --- | --- | --- | --- | --- | --- | --- | --- | --- |
| O=c1sn(CCc2ccccc2)c(=O)n1Cc1ccc(F)cc1 | 1.86 | 38.7 | 51 | 31 | 20 | 20 | 80 | – | – | – |
| CCOC(=O)Cn1sc(=O)n(-c2ccc(C(=O)OCC)cc2)c1=O | 1.01 | 48.3 | 78 | 36 | 12 | 81 | 75 | – | 6.9 | – |
| CCn1sc(=O)n(Cc2ccccc2)c1=O | 7.15 | 13.8 | 88 | 30 | 15 | 30 | 65 | – | – | – |

These reach a lower IC50 [1]. Values come first.

| IC50 [1] [µM] | IC50 [2] [µM] | inhibition [3] [%] | inhibition [4] [%] | inhibition [5] [%] | inhibition [6] [%] | inhibition [7] [%] | Activity [8] | IC50 [9] [µM] | Activity [10] | SMILES |
| --- | --- | --- | --- | --- | --- | --- | --- | --- | --- | --- |
| 0.548 | 5.8 | 84 | 17 | 0 | 35 | 74 | Active | – | – | O=c1sn(-c2ccccc2)c(=O)n1CCCl |
| 0.467 | 5.3 | 89 | 21 | 18 | 87 | 84 | Active | 2.2 | Active | CCOC(=O)Cn1sc(=O)n(-c2cccc(C(=O)OCC)c2)c1=O |
| 0.539 | 4.1 | 93 | 21 | 15 | 75 | 65 | – | 17 | – | CCOC(=O)Cn1sc(=O)n(CC(=O)N2CCCCC2)c1=O |
